In ChEMBL document CHEMBL4145657 (J Med Chem, 2018):
Activity calls are given as the source filed them. The calls are words filed in the database; no cut-off is given here.

How the values were obtained:
[1] = biological target: Kappa-type opioid receptor (Homo sapiens) (UniProt P41145); assay: Agonist activity at human kappa opioid receptor expressed in CHO cell membranes at 10 uM incubated for 60 mins by [35S]GTPgammaS binding assay; type: functional
How it was run: (§1)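 CHO cell membranes expressing human κ (20 µg), µ (10 µg) or δ (7 µg) opioid receptor. Test compound at 10 µM final, with 10 µM GDP and 0.1 nM [35S]GTPγS in HEPES pH 7.4 buffer containing NaCl, MgCl2, EDTA, DTT and BSA. Incubated 60 min at 22 °C with shaking, then filtered and counted. Nonspecific binding defined with 10 µM unlabeled GTPγS.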

[2] = biological target: Mu-type opioid receptor (Homo sapiens) (UniProt P35372); assay: Agonist activity at human mu opioid receptor expressed in CHO cell membranes at 10 uM incubated for 60 mins by [35S]GTPgammaS binding assay; type: functional; how it was run: as §1
[3] = biological target: Delta-type opioid receptor (Homo sapiens) (UniProt P41143); assay: Agonist activity at human delta opioid receptor expressed in CHO cell membranes at 10 uM incubated for 60 mins by [35S]GTPgammaS binding assay; type: functional; how it was run: as §1
[4] = biological target: Delta-type opioid receptor (Homo sapiens) (UniProt P41143); details: CHO
[5] = biological target: Mu-type opioid receptor (Homo sapiens) (UniProt P35372); details: CHO
[6] = Clearance in Sprague-Dawley rat plasma at 5 mg/kg, sc measured after 1 to 168 hrs post dose by LC/MS-MS method; type: ADME, organism-based
How it was run: (§2)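 Male Sprague Dawley rats, 10 weeks old, single subcutaneous 5 mg/kg dose at 1 mL/kg. Three rats per timepoint were killed by CO2 at 1, 4, 24, 72 and 168 h. Cardiac blood went into K3EDTA and was spun to plasma. Brains were homogenized 1:5 in 50:50 ethanol:water. Methanol precipitation used buspirone as internal standard. Analysis was by LC/MS-MS on C8 reverse phase. Parameters were taken from the apparent terminal elimination phase.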

[7] = Half life in Sprague-Dawley rat plasma at 5 mg/kg, sc measured after 1 to 168 hrs post dose by LC/MS-MS method; type: ADME, organism-based; details: in vivo
How it was run: as §2, with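 “mL/kg.” for “mL/kg. Three rats per timepoint were killed by CO2 at 1, 4, 24, 72 and 168 h.”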

[8] = rat, in vivo, sc, 5 mg/kg

Delta-type opioid receptor (Homo sapiens), sequence (P41143 whole entry): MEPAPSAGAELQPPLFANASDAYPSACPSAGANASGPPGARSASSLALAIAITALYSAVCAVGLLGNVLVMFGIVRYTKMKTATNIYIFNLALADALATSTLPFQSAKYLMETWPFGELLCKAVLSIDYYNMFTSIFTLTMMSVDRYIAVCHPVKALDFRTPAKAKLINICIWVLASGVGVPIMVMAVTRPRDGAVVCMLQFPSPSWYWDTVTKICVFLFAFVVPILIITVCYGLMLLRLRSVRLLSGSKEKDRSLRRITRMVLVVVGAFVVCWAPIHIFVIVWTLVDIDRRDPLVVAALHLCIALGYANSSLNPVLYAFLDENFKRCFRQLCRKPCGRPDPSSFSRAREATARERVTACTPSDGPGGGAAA
Kappa-type opioid receptor (Homo sapiens), sequence (P41145 whole entry): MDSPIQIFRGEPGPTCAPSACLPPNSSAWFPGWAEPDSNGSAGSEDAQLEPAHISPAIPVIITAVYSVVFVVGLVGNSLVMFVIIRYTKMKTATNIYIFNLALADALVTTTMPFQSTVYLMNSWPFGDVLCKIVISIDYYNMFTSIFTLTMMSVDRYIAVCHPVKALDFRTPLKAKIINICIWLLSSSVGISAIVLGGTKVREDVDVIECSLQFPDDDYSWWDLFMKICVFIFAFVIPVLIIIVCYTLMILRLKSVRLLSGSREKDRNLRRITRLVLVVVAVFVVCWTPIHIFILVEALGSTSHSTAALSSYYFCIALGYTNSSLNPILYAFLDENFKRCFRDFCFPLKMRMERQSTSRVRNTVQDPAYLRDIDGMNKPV
Mu-type opioid receptor (Homo sapiens), sequence (P35372 whole entry): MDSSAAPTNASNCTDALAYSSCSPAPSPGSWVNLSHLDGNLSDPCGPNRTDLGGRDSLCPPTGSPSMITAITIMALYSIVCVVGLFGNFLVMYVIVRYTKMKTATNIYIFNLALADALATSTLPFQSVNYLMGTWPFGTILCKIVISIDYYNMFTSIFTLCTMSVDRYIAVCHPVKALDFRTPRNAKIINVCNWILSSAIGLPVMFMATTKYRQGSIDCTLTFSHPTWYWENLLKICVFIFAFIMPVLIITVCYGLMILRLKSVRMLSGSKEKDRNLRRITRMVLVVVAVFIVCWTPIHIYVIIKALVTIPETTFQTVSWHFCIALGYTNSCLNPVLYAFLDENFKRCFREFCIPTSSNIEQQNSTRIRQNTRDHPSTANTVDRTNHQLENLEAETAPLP

| SMILES | Activity [1] | Activity [2] | Activity [3] | Ke [4] | Ke [5] | CL/F [6] | t1/2 [7] | Tmax [8] |
| --- | --- | --- | --- | --- | --- | --- | --- | --- |
| CC1CCC(C[C@@H](NC(=O)[C@H]2Cc3ccc(O)cc3CN2)C(C)C)CC1 (some centres undefined) | inactive | inactive | inactive |  |  |  |  |  |
| CC(C)[C@@H](CC1CCCCC1)NC(=O)[C@H]1Cc2ccccc2CN1 | inactive | inactive | inactive |  |  |  |  |  |
| CC(C)[C@@H](CC1CCCC1)NC(=O)[C@H]1Cc2ccc(O)cc2CN1 | inactive | inactive | inactive | 1570 nM | 344 nM | 130 mL/min/kg | 32.1 h |  |
| CC(C)[C@@H](CC1CCCCC1)NC(=O)[C@H]1Cc2ccc(C(N)=O)cc2CN1 | inactive | inactive | inactive |  |  | 71.2 mL/min/kg |  |  |
| CC(C)[C@@H](CC1CCCCC1)NC(=O)[C@H]1Cc2ccc(F)cc2CN1 | inactive | inactive | inactive |  |  |  |  |  |
| CC(C)[C@@H](CN1CC[C@@](C)(c2cccc(O)c2)[C@@H](C)C1)NC(=O)[C@H]1Cc2ccc(O)cc2CN1 [JDTIC] |  |  |  |  |  |  | 28.4 h |  |
| CC(C)[C@@H](CC1CCCC1)NC(=O)[C@H]1Cc2ccc(C(N)=O)cc2CN1 | inactive | inactive | inactive |  |  |  |  |  |
| CC(C)[C@@H](CC1CCC1)NC(=O)[C@H]1Cc2ccc(O)cc2CN1 | inactive | inactive | inactive |  |  |  |  |  |
| CC(C)[C@@H](CC1CCCC1)NC(=O)[C@@]1(C)Cc2ccc(O)cc2CN1 | inactive | inactive | inactive |  |  |  |  |  |
| CC(C)[C@@H](CC1CCCCC1)NC(=O)[C@H]1Cc2ccc(O)cc2CN1 | inactive | inactive | inactive |  |  | 98.6 mL/min/kg | 34.2 h | 1 h |
| CC(C)[C@@H](CC1CCCCC1)NC(=O)[C@H]1Cc2ccc(O)cc2CN1C | inactive | inactive | inactive |  |  |  |  |  |
| COc1ccc2c(c1)CN[C@@H](C(=O)N[C@H](CC1CCCCC1)C(C)C)C2 | inactive | inactive | inactive |  |  |  |  |  |
| O=C(NCCC1CCCCC1)[C@H]1Cc2ccc(O)cc2CN1 | inactive | inactive | inactive |  |  |  |  |  |

Second part, led by results:

| Activity [1] | Activity [2] | Activity [3] | Ke [4] | SMILES | Ke [5] | CL/F [6] | t1/2 [7] | Tmax [8] |
| --- | --- | --- | --- | --- | --- | --- | --- | --- |
| inactive | inactive | inactive | > 3000 nM | CC(C)[C@H](CC1CCCCC1)NC(=O)[C@H]1Cc2ccc(O)cc2CN1 |  |  |  |  |
| inactive | inactive | inactive |  | O=C(N[C@H](CC1CCCCC1)C1CC1)[C@H]1Cc2ccc(O)cc2CN1 |  |  |  |  |
| inactive | inactive | inactive |  | CC(C)[C@@H](CC1CCCCCC1)NC(=O)[C@H]1Cc2ccc(O)cc2CN1 |  |  |  |  |
| inactive | inactive | inactive |  | O=C(N[C@H](CC1CCCCC1)c1ccccc1)[C@H]1Cc2ccc(O)cc2CN1 |  |  |  |  |
| inactive | inactive | inactive |  | O=C(N[C@H](CC1CCCC1)C1CC1)[C@H]1Cc2ccc(O)cc2CN1 |  |  |  |  |
| inactive | inactive | inactive | > 3000 nM | CC(C)[C@H](CC1CCCCC1)NC(=O)[C@@H]1Cc2ccc(O)cc2CN1 |  |  |  |  |
| inactive | inactive | inactive | > 3000 nM | CC(C)[C@@H](CC1CCCCC1)NC(=O)[C@@H]1Cc2ccc(O)cc2CN1 |  |  |  |  |
